The record followed here is PMC3156442 (Molecular bioSystems, 2010).

The test system of data set [1] is Jurkat cells. Description: LDH release cytotoxicity. The conditions noted are these: 10 μM, 37 °C; for Cytotoxicity by LDH release (in words): 10 min or 60 min. Type of data set: cell-based, human. The method in brief: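 Jurkat cells exposed to 10 μM lipopeptide at 37 °C for 10 or 60 min, then the plate was centrifuged at 250 × g for 4 min. Released LDH in the supernatant was read using tetrazolium substrate (RT, 30 min, dark) at 490 nm. Controls were spontaneous release, lysis-solution maximum, volume correction and medium background. % cytotoxicity = (experimental − spontaneous)/(maximum − spontaneous) × 100. Triplicate.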
In general terms: LDH in the medium is a marker of cell lysis.

The subject of data set [2] is Jurkat cells. Description: Cellular uptake of FITC-labelled LPs by flow cytometry. Type of data set: cell-based, human. The following applies: 10 μM, 10 min, 37 °C.

As to `CCCCCCCCCCCC(=O)NCCC(=O)N[C@@H](CCCNC(=N)N)C(=O)N[C@@H](CCCNC(=N)N)C(=O)N[C@@H](CCCNC(=N)N)C(=O)N[C@@H](CCCNC(=N)N)C(=O)N[C@@H](CCCNC(=N)N)C(=O)N[C@@H](CCCNC(=N)N)C(=O)N[C@@H](CCCNC(=N)N)C(=O)N[C@@H](CCCCNC(=S)Nc1ccc2c(c1)C(=O)OC21c2ccc(O)cc2Oc2cc(O)ccc21)C(N)=O` [C12R7], in the data set on Jurkat cells [1], the “Cytotoxicity by LDH release (in words)” value is recorded as “didn’t exhibit any significant toxicity”.
Still for that read-out and setting: the entry for `CCCCCCCCCCCCCC(=O)NCCC(=O)N[C@@H](CCCNC(=N)N)C(=O)N[C@@H](CCCNC(=N)N)C(=O)N[C@@H](CCCNC(=N)N)C(=O)N[C@@H](CCCNC(=N)N)C(=O)N[C@@H](CCCNC(=N)N)C(=O)N[C@@H](CCCNC(=N)N)C(=O)N[C@@H](CCCNC(=N)N)C(=O)N[C@@H](CCCCNC(=S)Nc1ccc2c(c1)C(=O)OC21c2ccc(O)cc2Oc2cc(O)ccc21)C(N)=O` [C14R7] is “didn’t exhibit any significant toxicity”.
With `CCCCCCCCCCCCCC(=O)NCCC(=O)N[C@H](CCCNC(=N)N)C(=O)N[C@H](CCCNC(=N)N)C(=O)N[C@H](CCCNC(=N)N)C(=O)N[C@H](CCCNC(=N)N)C(=O)N[C@H](CCCNC(=N)N)C(=O)N[C@H](CCCNC(=N)N)C(=O)N[C@H](CCCNC(=N)N)C(=O)N[C@H](CCCNC(=N)N)C(=O)N[C@H](CCCNC(=N)N)C(=O)N[C@H](CCCNC(=N)N)C(=O)N[C@H](CCCNC(=N)N)C(=O)N[C@@H](CCCCNC(=S)Nc1ccc2c(c1)C(=O)OC21c2ccc(O)cc2Oc2cc(O)ccc21)C(N)=O` [C14dR11], in the data set on Jurkat cells [2], the “Signal intensity relative to C14R11 (C14R11 set as 1)” value amounted to 5 fold. Also, the “Cytotoxicity (LDH release, % of maximum)” value with Jurkat cells [1] (60 min, triplicate, mean ± SD) worked out at 5.97 ± 0.9%.
In the case of `CCCCCCCCCCCCCCCC(=O)NCCC(=O)N[C@@H](CCCNC(=N)N)C(=O)N[C@@H](CCCNC(=N)N)C(=O)N[C@@H](CCCNC(=N)N)C(=O)N[C@@H](CCCNC(=N)N)C(=O)N[C@@H](CCCNC(=N)N)C(=O)N[C@@H](CCCNC(=N)N)C(=O)N[C@@H](CCCNC(=N)N)C(=O)N[C@@H](CCCCNC(=S)Nc1ccc2c(c1)C(=O)OC21c2ccc(O)cc2Oc2cc(O)ccc21)C(N)=O` [C16R7], the “Cytotoxicity by LDH release (in words)” value in the data set on Jurkat cells [1] is recorded as “didn’t exhibit any significant toxicity”.
